Data on 38 variants can be found in the RNAGym collection of RNA variant scans (doi:10.1126/science.aae0568).

To fix the notation:
B1: tRNA (parent)
chain: GUUCCGUUGGCGUAAUGGUAACGCGUCUCCCUCCUAAGGAGAAGACUGCGGGUUCGAGUCCCGUACGGAACG

This sample holds only a part of the variants without activity.

The series covers variants of B1. The experiment in a line: yeast fitness relative to wild type (ratio to wild type); higher = fitter; tRNA-Arg(CCU), competitive growth, 37 C, YPD. A digest of the protocol: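 A pool of Saccharomyces cerevisiae strains, each with a tRNA-Arg(CCU) gene variant at the native genomic locus, was competed in YPD at 37°C for 24 hours across six parallel replicates. The variants had been chemically synthesised at a 3% per-site mutation rate over 69 sites, and gene amplicons before and after competition were read by 100-nucleotide paired-end sequencing. Darwinian fitness relative to wild type rested on changes in genotype frequencies. Genotypes required ≥ 100 starting reads, and estimates < 0.5 were set to 0.5.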
For GUUCCGUUGGCGUAAUGGUAACGCGUCUACCUCCUAAGGGGAGGACUGCGGGUUUGAGUCUCGUAGGGAACG [C29A A40G A43G C55U C61U C66G], the yeast fitness is not above 0.5.

Turning to GUUCCGUUGGCGUAAUGGUAACGCGUCUACCUCCUAAGGAGUAGAAUGCGGGUUCGAGUCCCAUACGGAACG [C29A A42U C46A G63A], the yeast fitness is not above 0.5.

Regarding GUUCCGUUGGCGUAAUGGUAACGCGUCUACCUCCUAAGGAGAAGACUGCGGGUUCGAGUCGCGUACGGAACG [C29A C61G], the yeast fitness was not above 0.5.

GUUCCGUUGGCGUAAUGGUAACGCGUCUACCUCCUAAGGAGAAGACUGCGGGUUCGAGUCUCGUACGGAACG [C29A C61U]: the yeast fitness was 0.647.

Turning to GUUCCGUUGGCGUAAUGGUAACGCGUCUACUUCCUAAGGAGCAGACUGCGGGUUCGAGUCCCGUACGGAACG [C29A C31U A42C], the yeast fitness was determined as 0.576.

On to GUUCCGUUGGCGUAAUGGUAACGCGUCUACCUCCUAAGGAGAAGACUGCGGGUUCGUGUGCAGUACGGAACG [C29A A57U C60G C62A], for which the yeast fitness is not above 0.5.

On to GUUCCGUUGGCGUAAUGGUAACGCGUCUACCUCCUAAGGAGAAGAUUGCGGGUUCGGGUCCCGUACGGAACG [C29A C46U A57G], for which the yeast fitness is not above 0.5.

Take GUUCCGUUGGCGUAAUGGUAACGCGUCUACCUCCUAAGGAGAAGACUGCGGGUUCGAGUCGCGUACCAAACG [C29A C61G G67C G68A]: the yeast fitness was not above 0.5.

Consider GUUCCGUUGGCGUAAUGGUAACGCGUCUAACUCCUAAGGAGAAGACUGCGGGUUCGACUCCUGUACGGAACG [C29A C30A G58C C62U], for which the yeast fitness came to 0.565.

As to GUUCCGUUGGCGUAAUGGUAACGCGUCUACCUCCUAAGGAGGAGACUGCGGGUUCGCGUCCCGUACGGAACG [C29A A42G A57C], the yeast fitness was determined as 0.592.

Regarding GUUCCGUUGGCGUAAUGGUAACGCGUCUACCUCCUAAGGAGAUGACUGCGGGUUCGAGUCCCGUACGGAACG [C29A A43U], the yeast fitness was found to be 0.585.

Turning to GUUCCGUUGGCGUAAUGGUAACGCGUCUACCUCCUAAGGAGAGGACUGCGGGUUCGAGUCCCGUACGGAACG [C29A A43G], the yeast fitness came out at 0.645.

Consider GUUCCGUUGGCGUAAUGGUAACGCGUCUACCUCCUAAGGAGGAGACUGCGGGUUCGAGUCCCGUACGGAUCG [C29A A42G A70U], for which the yeast fitness amounted to 0.582.

As to GUUCCGUUGGCGUAAUGGUAACGCGUCUACCUCCUAUGGAGAAGACUGAGGGUUCGAGUCCCGUACGGAACG [C29A A37U C49A], the yeast fitness is not above 0.5.

Consider GUUCCGUUGGCGUAAUGGUAACGCGUCUACCUCUUUAGGAGAAGACUGCGGGUUCGAGUCUCGUACUGAACG [C29A C34U A36U C61U G67U], for which the yeast fitness is not above 0.5.

With GUUCCGUUGGCGUAAUGGUAACGCGUCUACCUCCUAAGGAGAAGUCUGCGGGUUCGAGCCCCGUACGGAACG [C29A A45U U59C], the yeast fitness is 0.721.

Regarding GUUCCGUUGGCGUAAUGGUAACGCGUCUACCUACUAAGGAGAAGACUGCGCGUUCGAGUCUCGUACGGAACG [C29A C33A G51C C61U], the yeast fitness was not above 0.5.

On to GUUCCGUUGGCGUAAUGGUAACGCGUCUAACUCCUAAGGAGAAGACUGCGGGUUCGAAUCCCGUACGGAACG [C29A C30A G58A], for which the yeast fitness is not above 0.5.

With GUUCCGUUGGCGUAAUGGUAACGCGUCUACCUCCUAAGGAGAAGAAUGCGGGUUCGAGUCCCGUACGGAGCG [C29A C46A A70G], the yeast fitness was not above 0.5.

On to GUUCCGUUGGCGUAAUGGUAACGCGUCUAACUCCUAAGGAGAAGACUGCGGGUUCGAGUCCCGUACGGAACG [C29A C30A], for which the yeast fitness is 0.591.

Turning to GUUCCGUUGGCGUAAUGGUAACGCGUCUACCUCCUAAGGAGAAGACUGCGGGUUCGUGUCCCGUCCGGAACG [C29A A57U A65C], the yeast fitness stood at 0.584.

Turning to GUUCCGUUGGCGUAAUGGUAACGCGUCUACCUCCUAAGGAGGAGUCUGCAGGUUCGAGUACCGUACGGAACG [C29A A42G A45U G50A C60A], the yeast fitness was not above 0.5.

For the variant GUUCCGUUGGCGUAAUGGUAACGCGUCUACCUCCUAAGGAGAAGACUGCGGGUUCGAGUCCAGUACGGAACG [C29A C62A], the yeast fitness came out at 0.581.

Regarding GUUCCGUUGGCGUAAUGGUAACGCGUCUAUCUCCUAAGGAGAAGACUGUGGGUUCGAGUCCCGUACGGAACG [C29A C30U C49U], the yeast fitness is not above 0.5.

Take GUUCCGUUGGCGUAAUGGUAACGCGUCUACCUCCUAAGGAGAAGACUGCGGGUUCGAGUCGCGUACGGAUCG [C29A C61G A70U]: the yeast fitness is not above 0.5.

As for GUUCCGUUGGCGUAAUGGUAACGCGUCUACCUUCUAAGGAGAAGACAGCGGGUUCGAGUCCCGUACGGAACG [C29A C33U U47A], the yeast fitness is not above 0.5.

As for GUUCCGUUGGCGUAAUGGUAACGCGUCUACCUCCUAAGGAGAAGACUGCGGGUUCGAGUCCUGUACGAAACG [C29A C62U G68A], the yeast fitness is not above 0.5.

Consider GUUCCGUUGGCGUAAUGGUAACGCGUCUACCUCCUAAGGAGUAGAAUGCGGGUUCGAGUCCCGUACGGAACG [C29A A42U C46A], for which the yeast fitness amounted to 0.619.

For the variant GUUCCGUUGGCGUAAUGGUAACGCGUCUACCUCCUAAGGAGAAGACUGCGGGUUCGUGUCCUGUACGGAACG [C29A A57U C62U], the yeast fitness was not above 0.5.

On to GUUCCGUUGGCGUAAUGGUAACGCGUCUACCUCCUAAGGAGAAGACUGCGGGUUCGAGUCCUGCACGGAACG [C29A C62U U64C], for which the yeast fitness worked out at 0.554.

For the variant GUUCCGUUGGCGUAAUGGUAACGCGUCUACCUCCUAAGGAGAAGACUGCGGGUUCGCGUCCCGUACGGAACG [C29A A57C], the yeast fitness amounted to 0.555.

GUUCCGUUGGCGUAAUGGUAACGCGUCUACCUCCUAAGGAGAAGACUGCGGGUUCGAGUGCCGUACGGAACG [C29A C60G]: the yeast fitness worked out at 0.584.

GUUCCGUUGGCGUAAUGGUAACGCGUCUACCUGCUAGGGAGAAGACUGUGGGUUCGAGUCCCGUAUGGAACG [C29A C33G A37G C49U C66U]: the yeast fitness was not above 0.5.

Turning to GUUCCGUUGGCGUAAUGGUAACGCGUCUACCUCCUAAGGAGAAGAUUGCGGGUUCGAGUCCCGUACGGAGCG [C29A C46U A70G], the yeast fitness worked out at 0.711.

For the variant GUUCCGUUGGCGUAAUGGUAACGCGUCUACCUCCUAAGGAGAUGACUGCGGGUUCGCGUCCCGUACGGAACG [C29A A43U A57C], the yeast fitness is 0.642.

For GUUCCGUUGGCGUAAUGGUAACGCGUCUACCUCCUAAGGAGGAGUCUGCAGGUUCGAGUCCCGUACGGAACG [C29A A42G A45U G50A], the yeast fitness was 0.534.

Regarding GUUCCGUUGGCGUAAUGGUAACGCGUCUACCUCCUAAGGAGAAGACUGCGGGUUUGAGUCCCGUACGGAACG [C29A C55U], the yeast fitness worked out at 0.603.

On to GUUCCGUUGGCGUAAUGGUAACGCGUCUACCUCCUAAGGAGAAGACUGCGGGUUAGAGUCCCGUACGGAACG [C29A C55A], for which the yeast fitness was not above 0.5.
